pIC50: −log10 of the molar value.
Assays:
K562 [1] = assay: Growth inhibition of human K562 cells at 10 uM incubated for 24 hrs by trypan blue dye exclusion assay; format: functional; conditions: K562, 24 h, read-out: GI
How it was run: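 K562 cells in medium with 5% FBS at 37 °C, 5% CO₂. About 2 × 10⁵ cells/mL cultured 24 h, then compound added at 10 μM. After 24 h exposure, cells counted by hemocytometer and viability scored by trypan blue exclusion, reported as percent growth inhibition.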

[2] = Cytotoxicity against human HuDe cells incubated for 72 hrs by MTT assay; format: cell-based
How it was run: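 HuDe primary culture from human epidermis, seeded at 2 × 10⁴ cells/mL. Test drugs at different concentrations, or 0.1% DMSO, added 24 h after seeding, with 72 h exposure. MTT (5 mg/mL in PBS) then applied for 3 h at 37 °C. Formazan solubilized with isopropanol/triton X-100/HCl and read at 570 nm with 690 nm blank.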

K562 [3] = assay: Selectivity index, ratio of IC50 for human HuDe cells to IC50 human K562 cells
How it was run: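 Index taken as the ratio of HuDe to K562 IC₅₀. For K562: about 2 × 10⁵ cells/mL, compounds added at graded concentrations, viable count by trypan blue exclusion with a hemocytometer after 24 h. For HuDe primary epidermal cells: 2 × 10⁴ cells/mL, drugs or 0.1% DMSO added 24 h after seeding, MTT read at 570 nm (690 nm blank) after 72 h.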

K562 [4] = assay: Growth inhibition of human K562 cells incubated for 24 hrs by trypan blue dye exclusion assay; format: functional, cell-based; conditions: K562, 24 h
How it was run: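 K562 cells, about 2 × 10⁵ cells/mL, precultured 24 h, then exposed 24 h to a range of compound concentrations. Viable cells counted by hemocytometer with trypan blue exclusion to derive IC₅₀.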

[5] = Growth inhibition of human NCI60 cells assessed as cell growth level at 10 uM by NCI standard protocol based method; format: functional; design: scale not given: the % may be the effect or the level left
How it was run: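 NCI 60-cell-line screen (leukemia, lung, colon, melanoma, renal, ovarian, brain, breast, prostate) run to the NCI standard protocol. Single high dose of 10⁻⁵ M, read as growth percent. Mean graph midpoint is the arithmetic mean over all lines tested.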

SMILES | inhibition of growth at 10 µM (K562 [1]) | pIC50 [2] | Ratio IC50 (K562 [3]) | pIC50 (K562 [4]) | Activity [5]
Cc1ccc(NC(=O)COc2ccc(Cl)cc2Cl)c(C(N)=O)c1 | 35.4% | – | – | – | –
NC(=O)c1ccc(NC(=O)COc2ccccc2)cc1 | 23.7% | – | – | – | –
NC(=O)c1cc(Cl)ccc1NC(=O)COc1ccc(Cl)cc1Cl | 18.8% | – | – | – | –
Cc1ccc(OCC(=O)Nc2ccc(C)cc2C(N)=O)cc1 | 30.3% | – | – | – | –
Cc1ccc(NC(=O)COc2ccccc2)c(C(N)=O)c1 | 72% | 4.00 | 21.13 | 5.33 | –
Cc1ccc(OCC(=O)Nc2ccccc2C(N)=O)cc1 | < 10% | – | – | – | –
COc1cc2c(c(OC)c1OC)-c1ccc(OC)c(=O)cc1[C@@H](NC(C)=O)CC2 [COLCHICINE] | 63.6% | – | – | – | –
Cc1ccc(OCC(=O)Nc2ccc(Cl)cc2C(N)=O)cc1 | 24.1% | – | – | – | –
Cc1ccc(OCC(=O)Nc2ccc(I)cc2C(N)=O)cc1 | 49.8% | 3.45 | 35.57 | 5.00 | –
NC(=O)c1cccc(NC(=O)COc2ccccc2)c1 | < 10% | – | – | – | –
NC(=O)c1ccccc1NC(=O)COc1cccc(Cl)c1Cl | < 10% | – | – | – | –
Cc1ccc(NC(=O)COc2cccc(Cl)c2Cl)c(C(N)=O)c1 | 30.8% | – | – | – | –
NC(=O)c1cc(I)ccc1NC(=O)COc1ccc(Cl)cc1Cl | 74.7% | 4.47 | 4.9 | 5.16 | 87.28%
COc1ccc(NC(=O)COc2ccc(C)cc2)c(C(N)=O)c1 | 48.1% | – | – | – | –
COc1ccc(NC(=O)COc2ccccc2C)c(C(N)=O)c1 | 40.1% | – | – | – | –
NC(=O)c1ccccc1NC(=O)COc1ccc(Cl)cc1Cl | < 10% | – | – | – | –
Cc1ccc(NC(=O)COc2ccccc2C)c(C(N)=O)c1 | 45.6% | – | – | – | –
COc1cc(NC(=O)COc2cccc(Cl)c2Cl)c(C(N)=O)cc1OC | 17.7% | – | – | – | –
Cc1ccccc1OCC(=O)Nc1ccc(Cl)cc1C(N)=O | 75.9% | 4.56 | 16.96 | 5.79 | –
NC(=O)c1ccccc1NC(=O)COc1ccccc1 | 57.4% | 3.28 | 58.76 | 5.05 | –
Cc1ccccc1OCC(=O)Nc1ccccc1C(N)=O | 19.7% | – | – | – | –

— ChEMBL document CHEMBL3612047, “Synthesis, antiproliferative activity and possible mechanism of action of novel 2-acetamidobenzamides bearing the 2-phenoxy functionality” (Bioorg Med Chem, 2015)
